Reference: ChEMBL document CHEMBL1240439, “Synthesis and docking studies of novel benzopyran-2-ones with anticancer activity” (2010)

Experiments:
Type in all cases: functional
MOLT-4 = assay: Cytotoxicity against human MOLT4 cells assessed as cell growth at 10 uM after 48 hrs by sulforhodamine B assay; settings: MOLT-4, 48 h, read-out: Activity
NCI-H522 = assay: Cytotoxicity against human NCI-H522 cells assessed as cell growth at 10 uM after 48 hrs by sulforhodamine B assay; settings: NCI-H522, 48 h, read-out: Activity
PC-3 = assay: Cytotoxicity against human PC3 cells assessed as cell growth at 10 uM after 48 hrs by sulforhodamine B assay; settings: PC-3, 48 h, read-out: Activity
UACC-62 = assay: Cytotoxicity against human UACC62 cells assessed as cell growth at 10 uM after 48 hrs by sulforhodamine B assay; settings: UACC-62, 48 h, read-out: Activity
SR = assay: Cytotoxicity against human SR cells assessed as cell growth at 10 uM after 48 hrs by sulforhodamine B assay; settings: read-out: Activity
EKVX = assay: Cytotoxicity against human EKVX cells assessed as cell growth at 10 uM after 48 hrs by sulforhodamine B assay; settings: read-out: Activity
SK-MEL-2 = assay: Cytotoxicity against human SK-MEL-2 cells assessed as cell growth at 10 uM after 48 hrs by sulforhodamine B assay; settings: SK-MEL-2, 48 h, read-out: Activity
OVCAR-4 [1] = assay: Cytotoxicity against human OVCAR4 cells assessed as cell growth at 10 uM after 48 hrs by sulforhodamine B assay; settings: OVCAR-4, 48 h, read-out: Activity
NCI-H226 = assay: Cytotoxicity against human NCI-H226 cells assessed as cell growth at 10 uM after 48 hrs by sulforhodamine B assay; settings: NCI-H226, 48 h, read-out: Activity
NCI-H23 = assay: Cytotoxicity against human NCI-H23 cells assessed as cell growth at 10 uM after 48 hrs by sulforhodamine B assay; settings: NCI-H23, 48 h, read-out: Activity
HCT-15 = assay: Cytotoxicity against human HCT15 cells assessed as cell growth at 10 uM after 48 hrs by sulforhodamine B assay; settings: HCT-15, 48 h, read-out: Activity
KM12 = assay: Cytotoxicity against human KM12 cells assessed as cell growth at 10 uM after 48 hrs by sulforhodamine B assay; settings: KM12, 48 h, read-out: Activity
MDA-MB-231 = assay: Cytotoxicity against human MDA-MB-231 cells assessed as cell growth at 10 uM after 48 hrs by sulforhodamine B assay; settings: MDA-MB-231, 48 h, read-out: Activity
BT-549 = assay: Cytotoxicity against human BT549 cells assessed as cell growth at 10 uM after 48 hrs by sulforhodamine B assay; settings: BT-549, 48 h, read-out: Activity
OVCAR-3 = assay: Cytotoxicity against human OVCAR-3 cells assessed as cell growth at 10 uM after 48 hrs by sulforhodamine B assay; settings: OVCAR-3, 48 h, read-out: Activity
OVCAR-8 = assay: Cytotoxicity against human OVCAR8 cells assessed as cell growth at 10 uM after 48 hrs by sulforhodamine B assay; settings: OVCAR-8, 48 h, read-out: Activity
SK-OV-3 = assay: Cytotoxicity against human SKOV3 cells assessed as cell growth at 10 uM after 48 hrs by sulforhodamine B assay; settings: SK-OV-3, 48 h, read-out: Activity
ACHN = assay: Cytotoxicity against human ACHN cells assessed as cell growth at 10 uM after 48 hrs by sulforhodamine B assay; settings: read-out: Activity
SN12C = assay: Cytotoxicity against human SN12C cells assessed as cell growth at 10 uM after 48 hrs by sulforhodamine B assay; settings: read-out: Activity
TK-10 = assay: Cytotoxicity against human TK10 cells assessed as cell growth at 10 uM after 48 hrs by sulforhodamine B assay; settings: TK-10, 48 h, read-out: Activity
UO-31 = assay: Cytotoxicity against human UO31 cells assessed as cell growth at 10 uM after 48 hrs by sulforhodamine B assay; settings: UO-31, 48 h, read-out: Activity
M14 = assay: Cytotoxicity against human M14 cells assessed as cell growth at 10 uM after 48 hrs by sulforhodamine B assay; settings: M14, 48 h, read-out: Activity
MDA-MB-435 = assay: Cytotoxicity against human MDA-MB-435 cells assessed as cell growth at 10 uM after 48 hrs by sulforhodamine B assay; settings: MDA-MB-435, 48 h, read-out: Activity
SK-MEL-5 = assay: Cytotoxicity against human SK-MEL-5 cells assessed as cell growth at 10 uM after 48 hrs by sulforhodamine B assay; settings: SK-MEL-5, 48 h, read-out: Activity
UACC-257 = assay: Cytotoxicity against human UACC257 cells assessed as cell growth at 10 uM after 48 hrs by sulforhodamine B assay; settings: UACC-257, 48 h, read-out: Activity
DU-145 = assay: Cytotoxicity against human DU145 cells assessed as cell growth at 10 uM after 48 hrs by sulforhodamine B assay; settings: DU-145, 48 h, read-out: Activity
SF-268 = assay: Cytotoxicity against human SF268 cells assessed as cell growth at 10 uM after 48 hrs by sulforhodamine B assay; settings: SF-268, 48 h, read-out: Activity
U-251 = assay: Cytotoxicity against human U251 cells assessed as cell growth at 10 uM after 48 hrs by sulforhodamine B assay; settings: U-251, 48 h, read-out: Activity
[2] = Cytotoxicity against human lung cancer cells after 48 hrs by sulforhodamine B assay; settings: Cancer cell lines
Outline: (§1)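 Cells plated at 5000–40,000/well according to doubling time, then held 24 h at 37 °C, 5% CO2, with time-zero plates TCA-fixed. DMSO stocks (400× top concentration) were diluted in medium containing 50 μg/ml gentamycin, giving five 10-fold or ½-log concentrations. After 48 h, adherent cells were fixed in 10% TCA and suspension cells in 16% TCA (final), stained with 0.4% SRB, read at 515 nm. GI50, TGI and LC50 were calculated per cell line.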

[3] = Cytotoxicity against human colon cancer cells after 48 hrs by sulforhodamine B assay; settings: Cancer cell lines; outline: as §1
[4] = Cytotoxicity against human ovarian cancer cells after 48 hrs by sulforhodamine B assay; settings: Cancer cell lines; outline: as §1
HCT-116 = assay: Cytotoxicity against human HCT116 cells after 48 hrs by sulforhodamine B assay; settings: HCT-116, 48 h
Outline: (§2)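 Cells were plated at 5000–40,000/well according to doubling time and preincubated 24 h at 37 °C, 5% CO2. Time-zero plates were TCA-fixed. DMSO stocks were diluted in medium with gentamycin to five concentrations (10-fold or ½ log series) plus control, then incubated 48 h. Adherent cells were fixed with cold TCA (suspension cells with 16% final), stained with SRB, and read at 515 nm. GI50, TGI and LC50 were calculated per line.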

OVCAR-4 [5] = assay: Cytotoxicity against human OVCAR4 cells after 48 hrs by sulforhodamine B assay; settings: OVCAR-4, 48 h; outline: as §2
[6] = read-out: LC50 (the source's name)

SMILES: Cc1cc(=O)n(C(=O)COc2ccc3c(-c4ccccc4)cc(=O)oc3c2C)[nH]1
- growth at 10 µM (MOLT-4): 22.7%
- growth at 10 µM (NCI-H522): -39.2%
- growth at 10 µM (PC-3): -93%
- growth at 10 µM (UACC-62): -27.3%
- growth at 10 µM (SR): 18.5%
- growth at 10 µM (EKVX): -33.6%
- growth at 10 µM (SK-MEL-2): -12.2%
- growth at 10 µM (OVCAR-4 [1]): -42.9%
- growth at 10 µM (NCI-H226): 0.36%
- growth at 10 µM (NCI-H23): 1.86%
- growth at 10 µM (HCT-15): 38.3%
- growth at 10 µM (KM12): -12%
- growth at 10 µM (MDA-MB-231): -30%
- growth at 10 µM (BT-549): -65.8%
- growth at 10 µM (OVCAR-3): -61.1%
- growth at 10 µM (OVCAR-8): -30.5%
- growth at 10 µM (SK-OV-3): 15.9%
- growth at 10 µM (ACHN): 41.6%
- growth at 10 µM (SN12C): -69.3%
- growth at 10 µM (TK-10): -33.4%
- growth at 10 µM (UO-31): 18.6%
- growth at 10 µM (M14): 17.6%
- growth at 10 µM (MDA-MB-435): -39.6%
- growth at 10 µM (SK-MEL-5): -31.5%
- growth at 10 µM (UACC-257): 6.57%
- growth at 10 µM (DU-145): -56.3%
- growth at 10 µM (SF-268): 2.94%
- growth at 10 µM (U-251): -72.4%
- GI50 [2]: 3.69 µM
- TGI [2]: 37.4 µM
- CC50 [2, 6]: 65.1 µM
- GI50 [3]: 8.98 µM
- TGI [3]: 32.6 µM
- CC50 [3, 6]: 64.5 µM
- GI50 [4]: 8.53 µM
- TGI [4]: 28.7 µM
- CC50 [4, 6]: 52 µM
- GI50 (HCT-116): 1.94 µM
- TGI (HCT-116): 3.76 µM
- GI50 (OVCAR-4 [5]): 1.95 µM
- TGI (OVCAR-4 [5]): 4.73 µM
